# From ChEMBL document CHEMBL4715798, “Structure-Based Optimization of Multifunctional Agonists for Opioid and Neuropeptide FF Receptors with Potent Nontolerance Forming Analgesic Activities” (J Med Chem, 2016)
# Active and inactive are the calls of the source. The calls are words filed in the database; no cut-off is given here. Non-standard residues stand in square brackets, D forms with d. Residues, ends and D or L forms follow the SMILES beside them. NMeY = CN[C@@H](Cc1ccc(O)cc1)C(=O)O; NMeF = CN[C@@H](Cc1ccccc1)C(=O)O
# What was measured:
# [1] = target: T1, Mu-type opioid receptor (Homo sapiens, UniProt P35372); assay: Agonist activity at mu opioid receptor (unknown origin) expressed in HEK293-A cells assessed as reduction in forskolin-induced cAMP accumulation incubated for 30 mins by competition PKA binding assay; assay type: functional, cell-based
# Procedure, shortened: (§1)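 cAMP functional read-out in transfected cells. Log EC50 ± standard error was obtained by nonlinear regression of data from at least three independent experiments run in duplicate.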
# [2] = target: T2, Neuropeptide FF receptor 1 (Homo sapiens, UniProt Q9GZQ6); assay: Agonist activity at NPFFR1 (unknown origin) expressed in HEK293-A cells assessed as reduction in forskolin-induced cAMP accumulation incubated for 30 mins by competition PKA binding assay; assay type: functional, cell-based; procedure, shortened: as §1
# [3] = target: T3, Delta-type opioid receptor (Homo sapiens, UniProt P41143); assay: Agonist activity at delta opioid receptor (unknown origin) expressed in HEK293-A cells assessed as reduction in forskolin-induced cAMP accumulation incubated for 30 mins by competition PKA binding assay; assay type: functional, cell-based; procedure, shortened: as §1
# [4] = target: Kappa-type opioid receptor (Homo sapiens, UniProt P41145); assay: Agonist activity at kappa opioid receptor (unknown origin) expressed in HEK293-A cells assessed as reduction in forskolin-induced cAMP accumulation incubated for 30 mins by competition PKA binding assay; assay type: functional, cell-based; procedure, shortened: as §1
# [5] = target: T4, Neuropeptide FF receptor 2 (Homo sapiens, UniProt Q9Y5X5); assay: Agonist activity at NPFFR2 (unknown origin) expressed in HEK293-A cells assessed as reduction in forskolin-induced cAMP accumulation incubated for 30 mins by competition PKA binding assay relative to Tyr-D-Ala-Gly-Phe-Gln-Pro-Gln-Arg-Phe-NH2; assay type: functional, cell-based; procedure, shortened: as §1
# [6] = tested on: Mus musculus; assay: Antinociceptive activity in mouse dosed repeated icv injections for 6 days by radiant heat tail-flick test; assay type: functional; conditions: time 6 day
# Procedure, shortened: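 Mice received the same icv dose once daily for 6 days in the radiant heat tail-flick test. Tolerance was judged by comparing the antinociceptive response on day 1 with day 6. Values are mean ± SEM.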
# [7] = target: T2, Neuropeptide FF receptor 1; assay: Agonist activity at NPFFR1 (unknown origin) expressed in HEK293-A cells assessed as reduction in forskolin-induced cAMP accumulation incubated for 30 mins by competition PKA binding assay relative to Tyr-D-Ala-Gly-Phe-Gln-Pro-Gln-Arg-Phe-NH2; assay type: functional, cell-based; conditions: filed as agonist; procedure, shortened: as §1
# [8] = target: T1, Mu-type opioid receptor; assay: Agonist activity at mu opioid receptor (unknown origin) expressed in HEK293-A cells assessed as reduction in forskolin-induced cAMP accumulation incubated for 30 mins by competition PKA binding assay relative to Tyr-D-Ala-Gly-Phe-Gln-Pro-Gln-Arg-Phe-NH2; assay type: functional, cell-based; conditions: filed as agonist; procedure, shortened: as §1
# [9] = target: T4, Neuropeptide FF receptor 2; assay: Agonist activity at NPFFR2 (unknown origin) expressed in HEK293-A cells assessed as reduction in forskolin-induced cAMP accumulation incubated for 30 mins by competition PKA binding assay; assay type: functional, cell-based; procedure, shortened: as §1
# [10] = target: T3, Delta-type opioid receptor; assay: Agonist activity at delta opioid receptor (unknown origin) expressed in HEK293-A cells assessed as reduction in forskolin-induced cAMP accumulation incubated for 30 mins by competition PKA binding assay relative to Tyr-D-Ala-Gly-Phe-Gln-Pro-Gln-Arg-Phe-NH2; assay type: functional, cell-based; conditions: filed as agonist; procedure, shortened: as §1
# [11] = tested on: Mus musculus; assay: Antinociceptive activity in mouse assessed as development of tolerance dosed repeated icv injections for 6 days by radiant heat tail-flick test; assay type: functional, organism-based; conditions: time 6.0 day
# Procedure, shortened: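 Tail-flick test in mice. Peptide was given icv once daily for 6 days at a fixed dose. Antinociceptive responses to the same dose on day 1 and day 6 were compared to judge tolerance. Values are mean ± SEM.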
# [12] = tested on: Mus musculus; assay: Antinociceptive activity in icv dosed mouse assessed as inhibition of phase I flinching behaviors by formalin-induced nociceptive behavioral test; assay type: functional
# [13] = tested on: Mus musculus; assay: Antinociceptive activity in icv dosed mouse assessed as inhibition of phase II flinching behaviors by formalin-induced nociceptive behavioral test; assay type: functional
# [14] = species on record: Mus musculus; assay: Antinociceptive activity in mouse; assay type: functional
# [15] = target: T2, Neuropeptide FF receptor 1; assay: Agonist activity at NPFFR1 (unknown origin) expressed in HEK293-A cells assessed as reduction in forskolin-induced cAMP accumulation at 10 uM incubated for 30 mins by competition PKA binding assay relative to Tyr-D-Ala-Gly-Phe-Gln-Pro-Gln-Arg-Phe-NH2; assay type: functional, cell-based; procedure, shortened: as §1
# [16] = target: T3, Delta-type opioid receptor; assay: Agonist activity at delta opioid receptor (unknown origin) expressed in HEK293-A cells assessed as reduction in forskolin-induced cAMP accumulation at 10 uM incubated for 30 mins by competition PKA binding assay relative to Tyr-D-Ala-Gly-Phe-Gln-Pro-Gln-Arg-Phe-NH2; assay type: functional, cell-based; conditions: filed as agonist; procedure, shortened: as §1
# [17] = tested on: Mus musculus; assay: Antinociceptive activity in mouse model of CFA-induced chronic inflammatory pain assessed as reduction in tactile hyperalgesia at 3 nmol, icv dosed once daily for 6 days; assay type: functional, organism-based; conditions: time 6.0 day
# [18] = tested on: Mus musculus; assay: Antinociceptive activity in mouse model of CFA-induced chronic inflammatory pain assessed as reduction in tactile hyperalgesia at 3 nmol, icv after 15 to 90 mins; assay type: functional, organism-based; conditions: time 15-90 min
Compound,EC50 ([1]; read-out: EC50) [nM],EC50 ([2]; read-out: EC50) [nM],EC50 [3] [nM],EC50 [4] [nM],Emax ([5]; filed as agonist) [%],ED50 [6] [nmol],Emax [7] [%],Emax [8] [%],EC50 ([9]; read-out: EC50) [nM],Emax [10] [%],Activity [11],other results
CSCC[C@@H](NC(=O)[C@@H](N)Cc1ccc(O)cc1)C(=O)NCC(=O)N[C@@H](Cc1ccccc1)C(=O)N[C@@H](CCC(N)=O)C(=O)N1CCC[C@H]1C(=O)N[C@@H](CCC(N)=O)C(=O)N[C@@H](CCCNC(=N)N)C(=O)N[C@@H](Cc1ccccc1)C(N)=O,424,661,114,1260,57.9,0.0314,73.5,89.4,41.3,84.7,inactive,
N=C(N)NCCC[C@H](NC(=O)[C@H](CCC(N)=O)NC(=O)[C@@H]1CCCN1C(=O)[C@H](CCC(N)=O)NC(=O)[C@H](Cc1ccccc1)NC(=O)CNC(=O)[C@@H](CO)NC(=O)[C@@H](N)Cc1ccc(O)cc1)C(=O)N[C@@H](Cc1ccccc1)C(N)=O,563,3200,118,1470,63,0.6062,82.3,97.1,254,84.9,inactive,EC50 ([9]; read-out: pEC50 (converted)): 245 nM
C[C@@H](NC(=O)[C@@H](N)Cc1ccc(O)cc1)C(=O)NCC(=O)N[C@@H](Cc1ccccc1)C(=O)NCC(=O)N1CCC[C@H]1C(=O)N[C@@H](CCC(N)=O)C(=O)N[C@@H](CCCNC(=N)N)C(=O)N[C@@H](Cc1ccccc1)C(N)=O (H-Y[dA]GFGPQRF-NH2),28.4,881,898,1630,56.2,0.4172,66.8,80.4,185,75.7,Active,
CC(C)C[C@H](NC(=O)[C@H](Cc1ccccc1)NC(=O)CNC(=O)[C@@H](C)NC(=O)[C@@H](N)Cc1ccc(O)cc1)C(=O)N1CCC[C@H]1C(=O)N[C@@H](CCC(N)=O)C(=O)N[C@@H](CCCNC(=N)N)C(=O)N[C@@H](Cc1ccccc1)C(N)=O (H-Y[dA]GFLPQRF-NH2),250,54.4,49.3,120,57.3,0.1865,68.4,98.9,259,79.1,Active,EC50 ([2]; read-out: pEC50 (converted)): 53.7 nM
CSCC[C@H](NC(=O)[C@H](Cc1ccccc1)NC(=O)CNC(=O)[C@@H](C)NC(=O)[C@@H](N)Cc1ccc(O)cc1)C(=O)N1CCC[C@H]1C(=O)N[C@@H](CCC(N)=O)C(=O)N[C@@H](CCCNC(=N)N)C(=O)N[C@@H](Cc1ccccc1)C(N)=O (H-Y[dA]GFMPQRF-NH2),127,301,38.8,240,58.4,0.2967,69.2,89.2,87,81.2,Active,
C[C@@H](NC(=O)[C@@H](N)Cc1ccc(O)cc1)C(=O)NCC(=O)N[C@@H](Cc1ccccc1)C(=O)N[C@@H](CCC(N)=O)C(=O)N1CCC[C@H]1C(=O)N[C@@H](CCC(N)=O)C(=O)N[C@@H](CCCNC(=N)N)C(=O)N[C@@H](Cc1ccccc1)C(N)=O (H-Y[dA]GFQPQRF-NH2),308,591,587,564,58.4,0.533,59.9,92.4,185,82.2,Active,ED50 [12]: 120 pmol; ED50 [13]: 1140 pmol; ED50 [14]: 0.39 nmol
C[C@@H](NC(=O)[C@@H](N)Cc1ccc(O)cc1)C(=O)NCC(=O)N[C@@H](Cc1ccccc1)C(=O)N[C@H](C)C(=O)N1CCC[C@H]1C(=O)N[C@@H](CCC(N)=O)C(=O)N[C@@H](CCCNC(=N)N)C(=O)N[C@@H](Cc1ccccc1)C(N)=O (H-Y[dA]GF[dA]PQRF-NH2),249,,810,,45.9,0.3361,,85.6,5010,85.3,Active,EC50 ([1]; read-out: pEC50 (converted)): 245 nM; Emax [15]: 15.1%
CC(C)C[C@@H](NC(=O)[C@H](Cc1ccccc1)NC(=O)CNC(=O)[C@@H](C)NC(=O)[C@@H](N)Cc1ccc(O)cc1)C(=O)N1CCC[C@H]1C(=O)N[C@@H](CCC(N)=O)C(=O)N[C@@H](CCCNC(=N)N)C(=O)N[C@@H](Cc1ccccc1)C(N)=O (H-Y[dA]GF[dL]PQRF-NH2),583,,56.9,,,0.4367,,86.3,651,86.4,Active,Emax [5]: 37.2%; Emax [15]: 30.7%
CSCC[C@@H](NC(=O)[C@H](Cc1ccccc1)NC(=O)CNC(=O)[C@@H](C)NC(=O)[C@@H](N)Cc1ccc(O)cc1)C(=O)N1CCC[C@H]1C(=O)N[C@@H](CCC(N)=O)C(=O)N[C@@H](CCCNC(=N)N)C(=O)N[C@@H](Cc1ccccc1)C(N)=O (H-Y[dA]GF[dM]PQRF-NH2),409,,120,2460,70.2,0.3986,,89.7,318,78.4,Active,Emax [15]: 26.6%
C[C@@H](NC(=O)[C@@H](N)Cc1ccc(O)cc1)C(=O)NCC(=O)N(C)[C@@H](Cc1ccccc1)C(=O)N[C@@H](CCC(N)=O)C(=O)N1CCC[C@H]1C(=O)N[C@@H](CCC(N)=O)C(=O)N[C@@H](CCCNC(=N)N)C(=O)N[C@@H](Cc1ccccc1)C(N)=O (H-Y[dA]G[NMeF]QPQRF-NH2),20.1,289,157,31,54.5,0.3862,67.7,91.6,272,84.9,Active,
CN[C@@H](Cc1ccc(O)cc1)C(=O)N[C@H](C)C(=O)NCC(=O)N[C@@H](Cc1ccccc1)C(=O)N[C@@H](CCC(N)=O)C(=O)N1CCC[C@H]1C(=O)N[C@@H](CCC(N)=O)C(=O)N[C@@H](CCCNC(=N)N)C(=O)N[C@@H](Cc1ccccc1)C(N)=O (H-[NMeY][dA]GFQPQRF-NH2),196,928,,2590,49.5,1.298,72.4,86.7,132,,Active,Emax [16]: 70%
CN1CC[C@]23c4c5ccc(O)c4O[C@H]2[C@@H](O)C=C[C@H]3[C@H]1C5 [MORPHINE],,,,,,,,,,,,Activity [17]: inactive; Activity [18]: Active; ED50 [14]: 1.02 nmol
